In ChEMBL document CHEMBL1147589, “Abeta aggregation inhibitors. Part 1: Synthesis and biological activity of phenylazo benzenesulfonamides” (Bioorg Med Chem Lett, 2004):

Assays:
Rattus norvegicus [1] = organism: Rattus norvegicus; assay: Effective concentration required to inhibit A-beta-40 fibril formation […]; type: functional
How it was run: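 Thioflavin-T binding assay of Aβ40 aggregation. Aβ40 (25) was incubated with the compound at various concentrations in 50 mM TBS, pH 7.4, at 37 °C for 2 days. Fluorescence was read at Ex 450/Em 482 and scaled to Aβ40 alone (100%). EC50 is the concentration inhibiting aggregation by 50%. Values are averages of three separate experiments.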

[2] = Therapeutic index expressed as the ratio of IC50 to EC50; details: rat; read-out: Therapeutic index
How it was run: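 Therapeutic index = IC50/EC50. IC50 is the concentration inhibiting neuron viability by 50% in the MTT reduction assay on cortical neurons. EC50 is the concentration inhibiting Aβ40 aggregation by 50% in the thioflavin-T assay (25 Aβ40, TBS pH 7.4, 37 °C, 2 days). Both were determined at various compound concentrations in three separate experiments.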

Rattus norvegicus [3] = organism: Rattus norvegicus; assay: Evaluated for neurotoxicity by inhibition of neuron viability in rat cortical neurons expressed as IC50; type: functional
How it was run: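 Cortical neurons were incubated with the compound at various concentrations, and viability was measured by MTT reduction with OD at 600 nm on an ELISA reader. IC50 is the concentration inhibiting neuron viability by 50%. Values are averages of three separate experiments.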

EC50 (Rattus norvegicus [1]) [µM] | Compound | selectivity ratio [2] | IC50 (Rattus norvegicus [3]) [µM]
15.1 | CCN(CC)CCNc1ccc(/N=N/c2ccc(S(N)(=O)=O)cc2)c2ccccc12 | 1.47 | 22.1
100 | Nc1ccc(/N=N/c2ccc(S(N)(=O)=O)cc2)cc1 | – | > 100
77.2 | NS(=O)(=O)c1ccc(/N=N/c2ccc(NCS(=O)(=O)O)cc2)cc1 | > 1.29 | > 100
12.9 | CN(C)c1ccc(/N=N/c2ccc(S(N)(=O)=O)cc2)cc1 | > 7.75 | > 100
56.8 | CSc1cc(N)ccc1/N=N/c1ccc(S(N)(=O)=O)cc1 | > 1.76 | > 100
